Source: ChEMBL document CHEMBL2434891, “Design, synthesis, and in vitro cancer cell growth inhibition evaluation and antimalarial testing of trioxanes installed in cyclic 2-enoate substructures” (Eur J Med Chem, 2013)
Values after ≈ are worked out from the molar mass of the structure shown.

Assays:
[1] = Cytotoxicity against human BSY1 cells after 72 hrs by SRB assay; type: functional; details: BSY-1, 72 h
NCI-H226 = assay: Cytotoxicity against human NCI-H226 cells after 72 hrs by SRB assay; type: functional; details: NCI-H226, 72 h
A549 = assay: Cytotoxicity against human A549 cells after 72 hrs by SRB assay; type: functional, cell-based; details: A549, 72 h
In short: (§1)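 Adherent cells grown at 37 °C and 5% CO2. Seeded at 1×10^4/well 24 h before dosing, then 72 h at 10–0.01 µg/mL final. Fixed with cold 50% TCA, stained with 0.4% SRB, dye extracted in 10 mM Tris, read at 540 nm.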

DMS-114 = assay: Cytotoxicity against human DMS114 cells after 72 hrs by SRB assay; type: functional; details: DMS-114, 72 h
HCC 2998 = assay: Cytotoxicity against human HCC2998 cells after 72 hrs by SRB assay; type: functional; details: HCC 2998, 72 h
OVCAR-4 = assay: Cytotoxicity against human OVCAR4 cells after 72 hrs by SRB assay; type: functional; details: OVCAR-4, 72 h
MKN-45 = assay: Cytotoxicity against human MKN45 cells after 72 hrs by SRB assay; type: functional; details: MKN-45, 72 h
[2] = Cytotoxicity against human MKN1 cells after 72 hrs by SRB assay; type: functional; details: MKN-1, 72 h
OVCAR-3 = assay: Cytotoxicity against human OVCAR3 cells after 72 hrs by SRB assay; type: functional; details: OVCAR-3, 72 h
OVCAR-8 = assay: Cytotoxicity against human OVCAR8 cells after 72 hrs by SRB assay; type: functional; details: OVCAR-8, 72 h
PC-3 = assay: Cytotoxicity against human PC3 cells after 72 hrs by SRB assay; type: functional; details: PC-3, 72 h
[3] = Cytotoxicity against human HBC4 cells after 72 hrs by SRB assay; type: functional; details: HBC4, 72 h
BALB/3T3 = assay: Cytotoxicity against mouse BALB/3T3 cells after 72 hrs by SRB assay; type: cell-based; details: BALB/3T3, 72 h
In short: as §1, with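 “CO2. A549 and HCT116 were in RPMI 1640/OptiMEM (50:50) with 5% FBS; BALB/3T3 in Dulbecco medium with 10% FBS and pyruvate.” for “CO2.”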

L6 = assay: Cytotoxicity against rat L6 cells after 70 hrs by alamar blue assay; details: L6, 70 h
Plasmodium falciparum = assay: Antimalarial activity against erythrocytic stage of Plasmodium falciparum NF54 infected in RBC after 48 hrs by [3H]-hypoxanthine incorporation assay; type: functional, organism-based
[4] = read-out: LC50 (the source's name)
[5] = read-out: pLC50 (the source's name) (converted)

COc1ccc(C2O[C@]34CC(c5cccc(OC)c5)OC(=O)C3=C[C@@]2(C)OO4)cc1 (stereo not given in full)
TGI [1]: 17 µM | GI50 ([1]; read-out: GI50): 5 µM | CC50 [1, 4]: 46 µM | TGI (NCI-H226): 40 µM | GI50 (NCI-H226; read-out: GI50): 18 µM | CC50 (NCI-H226; [4]): 92 µM | TGI (A549): 37 µM | GI50 (A549; read-out: GI50): 18 µM | CC50 (A549; [4]): 72 µM | TGI (DMS-114): 20 µM | GI50 (DMS-114; read-out: GI50): 4.4 µM | CC50 (DMS-114; [4]): 95 µM | TGI (HCC 2998): 22 µM | GI50 (HCC 2998; read-out: GI50): 6.3 µM | CC50 (HCC 2998; [4]): 62 µM | TGI (OVCAR-4): 11 µM | GI50 (OVCAR-4; read-out: GI50): 1.5 µM | CC50 (OVCAR-4; [4]): 42 µM | TGI (MKN-45): 30 µM | GI50 (MKN-45; read-out: GI50): 16 µM | CC50 (MKN-45; [4]): 57 µM | TGI [2]: 4.4 µM | GI50 ([2]; read-out: GI50): 2.1 µM | CC50 [2, 4]: 9.1 µM | TGI (OVCAR-3): 5.1 µM | GI50 (OVCAR-3; read-out: GI50): 2.4 µM | CC50 (OVCAR-3; [4]): 13 µM | TGI (OVCAR-8): 38 µM | GI50 (OVCAR-8; read-out: GI50): 9.4 µM | CC50 (OVCAR-8; [4]): 100 µM | TGI (PC-3): 27 µM | GI50 (PC-3; read-out: GI50): 13 µM | CC50 (PC-3; [4]): 56 µM | TGI [3]: 13 µM | GI50 ([3]; read-out: GI50): 3.7 µM | CC50 [3, 4]: 38 µM

COc1ccc(C2O[C@]34CC(c5cccc(Cl)c5)OC(=O)C3=C[C@@]2(C)OO4)cc1 (stereo not given in full)
TGI [1]: 26 µM | GI50 ([1]; read-out: GI50): 12 µM | CC50 [1, 4]: 57 µM | GI50 ([1]; read-out: pGI50 (converted)): 5.01 µM | CC50 [1, 5]: 46.8 µM | TGI (NCI-H226): 48 µM | GI50 (NCI-H226; read-out: GI50): 20 µM | CC50 (NCI-H226; [4]): 100 µM | GI50 (NCI-H226; read-out: pGI50 (converted)): 17.8 µM | CC50 (NCI-H226; [5]): 91.2 µM | IC50 (A549): 10.2 µM | TGI (A549): 38 µM | GI50 (A549; read-out: GI50): 18 µM | CC50 (A549; [4]): 78 µM | GI50 (A549; read-out: pGI50 (converted)): 17.8 µM | CC50 (A549; [5]): 77.6 µM | TGI (DMS-114): 36 µM | GI50 (DMS-114; read-out: GI50): 14 µM | CC50 (DMS-114; [4]): 92 µM | GI50 (DMS-114; read-out: pGI50 (converted)): 4.47 µM | CC50 (DMS-114; [5]): 95.5 µM | TGI (HCC 2998): 30 µM | GI50 (HCC 2998; read-out: GI50): 15 µM | CC50 (HCC 2998; [4]): 62 µM | GI50 (HCC 2998; read-out: pGI50 (converted)): 6.31 µM | CC50 (HCC 2998; [5]): 61.7 µM | IC50 (BALB/3T3): 8.97 µM | IC50 (L6): 0.46 µg/mL (≈ 1.11 µM) | TGI (OVCAR-4): 24 µM | GI50 (OVCAR-4; read-out: GI50): 9.2 µM | CC50 (OVCAR-4; [4]): 59 µM | GI50 (OVCAR-4; read-out: pGI50 (converted)): 1.55 µM | CC50 (OVCAR-4; [5]): 41.7 µM | IC50 (Plasmodium falciparum): 1.38 µg/mL (≈ 3.33 µM) | TGI (MKN-45): 31 µM | GI50 (MKN-45; read-out: GI50): 14 µM | CC50 (MKN-45; [4]): 68 µM | GI50 (MKN-45; read-out: pGI50 (converted)): 15.5 µM | CC50 (MKN-45; [5]): 57.5 µM | TGI [2]: 17 µM | GI50 ([2]; read-out: GI50): 4.5 µM | CC50 [2, 4]: 49 µM | GI50 ([2]; read-out: pGI50 (converted)): 2.09 µM | CC50 [2, 5]: 9.12 µM | TGI (OVCAR-3): 10 µM | GI50 (OVCAR-3; read-out: GI50): 3.4 µM | CC50 (OVCAR-3; [4]): 42 µM | GI50 (OVCAR-3; read-out: pGI50 (converted)): 2.45 µM | CC50 (OVCAR-3; [5]): 12.6 µM | TGI (OVCAR-8): 41 µM | GI50 (OVCAR-8; read-out: GI50): 12 µM | CC50 (OVCAR-8; [4]): 100 µM | GI50 (OVCAR-8; read-out: pGI50 (converted)): 9.33 µM | CC50 (OVCAR-8; read-out: pLC50 (converted)): > 100 µM | TGI (PC-3): 28 µM | GI50 (PC-3; read-out: GI50): 15 µM | CC50 (PC-3; [4]): 55 µM | GI50 (PC-3; read-out: pGI50 (converted)): 13.2 µM | CC50 (PC-3; [5]): 56.2 µM | TGI [3]: 24 µM | GI50 ([3]; read-out: GI50): 11 µM | CC50 [3, 4]: 54 µM | GI50 ([3]; read-out: pGI50 (converted)): 3.72 µM | CC50 [3, 5]: 38 µM
